# From ChEMBL document CHEMBL4229380, “Arylureas derived from colchicine: Enhancement of colchicine oncogene downregulation activity” (Eur J Med Chem, 2018)
# Experiments:
# HT-29 [1] = assay: Antiproliferative activity against human HT-29 cells after 2 days by MTT assay; format: functional, cell-based; conditions: HT-29, 48 h
# How it was run: (§1)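 Cells (5×10^3 per well) in DMEM with 10% FBS, glucose, glutamine and antibiotics were exposed to serial dilutions (stocks in DMSO) for 2 days at 37 °C, 5% CO2. MTT was added for 3 h, formazan was dissolved in DMSO and absorbance read at 490 nm. Viability was taken as % of untreated cells. IC50 was read graphically from three independent experiments.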
# HT-29 [2] = assay: Effect on c-MYC gene expression in human HT-29 cells assessed as c-MYC level at 0.5 nM after 48 hrs by RT-qPCR analysis; format: functional
# How it was run: (§2)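 HT-29 cells at 70–80% confluence were seeded at 1.5×10^5 per well and left 24 h, then treated 48 h, with DMSO as control. Total RNA was extracted and VEGF-A, c-Myc and hTERT were quantified by TaqMan qPCR, normalized to β-actin and to living cell number. Results are % expression versus control, at least three measurements.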
# HT-29 [3] = assay: Induction of apoptosis in human HT-29 cells assessed as viable cells at 2000 nM after 48 hrs by Annexin V-FITC staining-based flow cytometric analysis (reference value: 82 +/- 1%); format: functional; conditions: HT-29, 48 h, read-out: Activity
# HT-29 [4] = assay: Induction of apoptosis in human HT-29 cells assessed as necrotic cells at 2000 nM after 48 hrs by Annexin V-FITC staining-based flow cytometric analysis (reference value: 2 +/- 6%); format: functional
# HEK293 = assay: Antiproliferative activity against human HEK293 cells after 2 days by MTT assay; format: cell-based; conditions: HEK293, 48 h; how it was run: as §1
# MCF7 = assay: Antiproliferative activity against human MCF7 cells after 2 days by MTT assay; format: functional, cell-based; conditions: MCF7, 48 h; how it was run: as §1
# HT-29 [5] = assay: Effect on VEGFR2 protein expression in human HT-29 cells assessed as VEGFR2 level at 0.5 nM after 48 hrs by ELISA; format: functional
# How it was run: (§3)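 HT-29 cells (1.5×10^5 per well, 24 h pre-culture) were treated 48 h and washed in PBS. They were lysed in Tris pH 7.4 buffer with detergents, phosphatase inhibitors, PMSF and protease inhibitors. Lysates were adjusted to 200 µg/mL protein (Bradford) and total c-Myc or VEGFR-2 was measured by sandwich ELISA kit. Values are % of DMSO control, ≥3 measurements.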
# HT-29 [6] = assay: Effect on VEGF protein expression in human HT-29 cells assessed as secreted VEGF level in culture media at 0.5 nM after 48 hrs by ELISA
# HT-29 [7] = assay: Effect on c-MYC protein expression in human HT-29 cells assessed as c-MYC level at 0.5 nM after 48 hrs by ELISA; format: functional; how it was run: as §3
# HT-29 [8] = assay: Effect on VEGF gene expression in human HT-29 cells assessed as VEGF level at 0.5 nM after 48 hrs by RT-qPCR analysis; format: functional; how it was run: as §2
# HT-29 [9] = assay: Induction of apoptosis in human HT-29 cells assessed as apoptotic cells at 2000 nM after 48 hrs by Annexin V-FITC staining-based flow cytometric analysis (reference value: 13 +/- 3%); format: functional
# HT-29 [10] = assay: Effect on hTERT gene expression in human HT-29 cells assessed as hTERT level at 0.5 nM after 48 hrs by RT-qPCR analysis; format: functional; how it was run: as §2
# HeLa = assay: Antiproliferative activity against human HeLa cells after 2 days by MTT assay; format: functional, cell-based; conditions: 48 h; how it was run: as §1
# HT-29 [11] = assay: Effect on VEGF protein expression in human HT-29 cells assessed as secreted VEGF level in culture media at 20 nM after 48 hrs by ELISA
# HT-29 [12] = assay: Effect on c-MYC protein expression in human HT-29 cells assessed as c-MYC level at 20 nM after 48 hrs by ELISA; format: functional; how it was run: as §3
# HT-29 [13] = assay: Induction of apoptosis in human HT-29 cells assessed as apoptotic cells at 20 nM after 48 hrs by Annexin V-FITC staining-based flow cytometric analysis (reference value: 13 +/- 3%); format: functional
# HT-29 [14] = assay: Effect on VEGFR2 protein expression in human HT-29 cells assessed as VEGFR2 level at 20 nM after 48 hrs by ELISA; format: functional; how it was run: as §3
# HT-29 [15] = assay: Effect on hTERT gene expression in human HT-29 cells assessed as hTERT level at 20 nM after 48 hrs by RT-qPCR analysis; format: functional; how it was run: as §2
# HT-29 [16] = assay: Induction of apoptosis in human HT-29 cells assessed as viable cells at 20 nM after 48 hrs by Annexin V-FITC staining-based flow cytometric analysis (reference value: 82 +/- 1%); format: functional; conditions: HT-29, 48 h, read-out: Activity
# HT-29 [17] = assay: Effect on VEGF gene expression in human HT-29 cells assessed as VEGF level at 20 nM after 48 hrs by RT-qPCR analysis; format: functional; how it was run: as §2
# HT-29 [18] = assay: Effect on c-MYC gene expression in human HT-29 cells assessed as c-MYC level at 20 nM after 48 hrs by RT-qPCR analysis; format: functional; how it was run: as §2
# HT-29 [19] = assay: Induction of apoptosis in human HT-29 cells assessed as necrotic cells at 20 nM after 48 hrs by Annexin V-FITC staining-based flow cytometric analysis (reference value: 2 +/- 6%); format: functional
# HT-29 [20] = assay: Induction of apoptosis in human HT-29 cells assessed as necrotic cells at 40 nM after 48 hrs by Annexin V-FITC staining-based flow cytometric analysis (reference value: 2 +/- 6%); format: functional
# HT-29 [21] = assay: Induction of apoptosis in human HT-29 cells assessed as viable cells at 40 nM after 48 hrs by Annexin V-FITC staining-based flow cytometric analysis (reference value: 82 +/- 1%); format: functional; conditions: HT-29, 48 h, read-out: Activity
# HT-29 [22] = assay: Effect on VEGF protein expression in human HT-29 cells assessed as secreted VEGF level in culture media at 25 nM after 48 hrs by ELISA
# HT-29 [23] = assay: Induction of apoptosis in human HT-29 cells assessed as apoptotic cells at 40 nM after 48 hrs by Annexin V-FITC staining-based flow cytometric analysis (reference value: 13 +/- 3%); format: functional
# HT-29 [24] = assay: Effect on hTERT gene expression in human HT-29 cells assessed as hTERT level at 25 nM after 48 hrs by RT-qPCR analysis; format: functional; how it was run: as §2
# HT-29 [25] = assay: Effect on c-MYC gene expression in human HT-29 cells assessed as c-MYC level at 25 nM after 48 hrs by RT-qPCR analysis; format: functional; how it was run: as §2
# HT-29 [26] = assay: Effect on c-MYC protein expression in human HT-29 cells assessed as c-MYC level at 25 nM after 48 hrs by ELISA; format: functional; how it was run: as §3
# HT-29 [27] = assay: Effect on VEGFR2 protein expression in human HT-29 cells assessed as VEGFR2 level at 25 nM after 48 hrs by ELISA; format: functional; how it was run: as §3
# HT-29 [28] = assay: Effect on VEGF gene expression in human HT-29 cells assessed as VEGF level at 25 nM after 48 hrs by RT-qPCR analysis; format: functional; how it was run: as §2
# HT-29 [29] = assay: Effect on VEGF gene expression in human HT-29 cells assessed as VEGF level at 25 uM after 48 hrs by RT-qPCR analysis; format: functional; how it was run: as §2
# HT-29 [30] = assay: Effect on VEGFR2 protein expression in human HT-29 cells assessed as VEGFR2 level at 25 uM after 48 hrs by ELISA; format: functional; how it was run: as §3
# HT-29 [31] = assay: Induction of apoptosis in human HT-29 cells assessed as necrotic cells at 25000 nM after 48 hrs by Annexin V-FITC staining-based flow cytometric analysis (reference value: 2 +/- 6%); format: functional
# HT-29 [32] = assay: Effect on c-MYC gene expression in human HT-29 cells assessed as c-MYC level at 25 uM after 48 hrs by RT-qPCR analysis; format: functional; how it was run: as §2
# HT-29 [33] = assay: Effect on hTERT gene expression in human HT-29 cells assessed as hTERT level at 25 uM after 48 hrs by RT-qPCR analysis; format: functional; how it was run: as §2
# HT-29 [34] = assay: Effect on c-MYC protein expression in human HT-29 cells assessed as c-MYC level at 25 uM after 48 hrs by ELISA; format: functional; how it was run: as §3
# HT-29 [35] = assay: Induction of apoptosis in human HT-29 cells assessed as viable cells at 25000 nM after 48 hrs by Annexin V-FITC staining-based flow cytometric analysis (reference value: 82 +/- 1%); format: functional; conditions: HT-29, 48 h, read-out: Activity
# HT-29 [36] = assay: Effect on VEGF protein expression in human HT-29 cells assessed as secreted VEGF level in culture media at 25 uM after 48 hrs by ELISA
# HT-29 [37] = assay: Induction of apoptosis in human HT-29 cells assessed as apoptotic cells at 25000 nM after 48 hrs by Annexin V-FITC staining-based flow cytometric analysis (reference value: 13 +/- 3%); format: functional
smiles,measurement,setting,value
COc1cc2c(c(OC)c1OC)-c1ccc(OC)c(=O)cc1[C@@H](NC(=O)Nc1ccc(C)cc1Cl)CC2,IC50,HT-29 [1],0.00071 µM
same,Activity,HT-29 [2],85%
same,viability at 2 µM,HT-29 [3],66%
same,Activity,HT-29 [4],1%
same,IC50,HEK293,0.003 µM
same,IC50,MCF7,0.0009 µM
same,Activity,HT-29 [5],45%
same,Activity,HT-29 [6],75%
same,Activity,HT-29 [7],112%
same,Activity,HT-29 [8],70%
same,Activity,HT-29 [9],33%
same,Activity,HT-29 [10],80%
same,IC50,HeLa,0.003 µM
COc1cc2c(c(OC)c1OC)-c1ccc(OC)c(=O)cc1[C@@H](NC(=O)Nc1ccccc1C(F)(F)F)CC2,Activity,HT-29 [11],82%
same,IC50,HT-29 [1],0.015 µM
same,Activity,HT-29 [12],99%
same,Activity,HT-29 [13],4%
same,Activity,HT-29 [14],100%
same,Activity,HT-29 [15],107%
same,IC50,HEK293,0.019 µM
same,IC50,MCF7,0.025 µM
same,viability at 0.02 µM,HT-29 [16],96%
same,Activity,HT-29 [17],101%
same,Activity,HT-29 [18],107%
same,IC50,HeLa,0.018 µM
same,Activity,HT-29 [19],1%
COc1cc2c(c(OC)c1OC)-c1ccc(OC)c(=O)cc1[C@@H](NC(C)=O)CC2 [COLCHICINE],IC50,HT-29 [1],0.013 µM
same,Activity,HT-29 [20],1%
same,viability at 0.04 µM,HT-29 [21],26%
same,Activity,HT-29 [22],40%
same,Activity,HT-29 [23],73%
same,Activity,HT-29 [24],87%
same,IC50,HEK293,0.013 µM
same,IC50,MCF7,0.02 µM
same,Activity,HT-29 [25],37%
same,Activity,HT-29 [26],63%
same,Activity,HT-29 [27],94%
same,Activity,HT-29 [28],55%
same,IC50,HeLa,0.014 µM
CCN(CC)CCNC(=O)c1c(C)[nH]c(/C=C2\C(=O)Nc3ccc(F)cc32)c1C [SUNITINIB],Activity,HT-29 [29],46%
same,Activity,HT-29 [30],90%
same,Activity,HT-29 [31],3%
same,Activity,HT-29 [32],47%
same,Activity,HT-29 [33],68%
same,Activity,HT-29 [34],100%
same,viability at 25 µM,HT-29 [35],75%
same,Activity,HT-29 [36],45%
same,Activity,HT-29 [37],22%
